Results on 8 molecules are retold here after ChEMBL document CHEMBL2157894, “Antileishmanial bis-arylimidamides: DB766 analogs modified in the linker region and bis-arylimidamide structure-activity relationships” (Bioorg Med Chem Lett, 2012).

Series [1] relates to Leishmania donovani. Description: Antileishmanial activity against amastigote form of Leishmania donovani LV82 expressing beta-lactamase infected in CD1 mouse macrophages after 72 hrs by nitrocefin-based spectrophotometric analysis. The format is functional, organism-based. The following applies: LV82, 72 h. A digest of the protocol: (§1)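 Intracellular amastigotes in macrophages; absorbance read-out with uninfected and infected control wells; IC50 from dose–response curves; mean ± SD of at least three determinations, each run in triplicate.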

Series [2] concerns Leishmania amazonensis. Nature of the series: Antileishmanial activity against amastigote form of Leishmania amazonensis expressing beta-lactamase infected in CD1 mouse macrophages after 72 hrs by nitrocefin-based spectrophotometric analysis. The format is functional, organism-based. The gist of the method: as §1
Series [3] concerns J774. Nature of the series: Cytotoxicity against mouse J774 cells. The format is cell-based. The gist of the method:
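J774 macrophages exposed to compounds; IC50 reported in nM as mean ± SD of at least three determinations.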

A short description of series [4]: Selectivity index, ratio of IC50 for mouse J774 cells to IC50 for Leishmania donovani. The series is classed as toxicity, cell-based. The settings on record: J774 cells versus Leishmania donovani, read-out: Ratio IC50. The gist of the method:
(§2)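 SI calculated as IC50 against J774 macrophages divided by IC50 against intracellular Leishmania, each IC50 from mean of at least three determinations.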

Series [5] relates to Mus musculus. Nature of the series: Toxicity in BALB/c mouse assessed as adverse effects at 30 mg/kg/day, ip administered for 5 days. The format is organism-based. Further details: route intraperitoneal. The settings on record: in vivo, 120 h.
Series [6] deals with Leishmania donovani. Nature of the series: Antileishmanial activity against promastigote form of Leishmania donovani LV82 infected in BALB/c mouse assessed as reduction in liver parasitemia at 30 mg/kg/day, ip administered for 5 days starting 1 week post-infection measured after 2 weeks relative to untreated control. The format is functional. Further details: scale not given: the % may be the effect or the level left. The following applies: route intraperitoneal. A digest of the protocol: (§3)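 Female BALB/c mice infected with L. donovani; treated daily for five days starting one week post infection, test agent ip in water, miltefosine orally at 10 mg/kg/day; liver parasitemia counted microscopically two weeks post infection; % reduction versus infected untreated controls; groups of four, mean ± SD; P<0.05 versus untreated.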

Series [7] can be described thus: Selectivity index, ratio of IC50 for mouse J774 cells to IC50 for Leishmania amazonensis. The format is toxicity, cell-based. The settings on record: J774 cells versus Leishmania amazonensis, read-out: Ratio IC50. The gist of the method: as §2
Series [8] has as its system Mus musculus. Nature of the series: Toxicity in BALB/c mouse assessed as hyperactivity at 30 mg/kg/day, ip measured from day 2 to 3. The format is organism-based. Also noted: route intraperitoneal. The following applies: in vivo.
In series [9] the test system is Mus musculus. Nature of the series: Toxicity in BALB/c mouse assessed as tremors at 30 mg/kg/day, ip measured from day 2 to 3. The format is organism-based. Also noted: route intraperitoneal. The settings on record: in vivo.
Series [10] deals with Mus musculus. Nature of the series: Toxicity in BALB/c mouse assessed as mortality at 30 mg/kg, ip measured within 24 hrs. The format is organism-based. Also noted: dose 30 mg/kg, route intraperitoneal. The following applies: in vivo.
The test system of series [11] is Mus musculus. Description: Gastrointestinal toxicity in BALB/c mouse assessed as black and swollen stomach at 30 mg/kg, ip measured within 24 hrs by necroscopic analysis. The format is organism-based. Also noted: dose 30 mg/kg, route intraperitoneal. The following applies: in vivo.
The subject of series [12] is Mus musculus. Nature of the series: Gastrointestinal toxicity in BALB/c mouse assessed as black and swollen colon at 30 mg/kg, ip measured within 24 hrs by necroscopic analysis. The format is organism-based. The following applies: in vivo. Also noted: dose 30 mg/kg, route intraperitoneal.
For series [13], the system named is Mus musculus. Description: Gastrointestinal toxicity in BALB/c mouse assessed as black and swollen intestine at 30 mg/kg, ip measured within 24 hrs by necroscopic analysis. The series is classed as organism-based. Further details: dose 30 mg/kg, route intraperitoneal. The settings on record: in vivo.
Series [14] deals with Leishmania donovani. Nature of the series: Antileishmanial activity against promastigote form of Leishmania donovani LV82 infected in BALB/c mouse assessed as reduction in liver parasitemia at 10 mg/kg/day, po administered for 5 days relative to untreated control. The series is classed as functional. Also noted: scale not given: the % may be the effect or the level left. The gist of the method: as §3

The structures appear in SMILES notation. pIC50: −log10 of the molar value.

As to `CC(C)Oc1cc(-c2ccc(-c3ccc(NC(=N)c4ccccn4)c(OC(C)C)c3)o2)ccc1NC(=N)c1ccccn1.CS(=O)(=O)O`, the negative logarithm of the IC50 (pIC50) (usually −log10 of the IC50, conventionally taken in molar units) in [1] was 7.59; in series [2] it was 6.54; in series [3], 5.00. Further, in series [4], the selectivity ratio worked out at 385. The Activity entry in series [5] is “Non-toxic”; in series [6], 32%.

With `COc1cc(NC(=N)c2ccccn2)ccc1-c1ccc(-c2ccc(NC(=N)c3ccccn3)cc2OC(C)C)o1.CS(=O)(=O)O`, the pIC50 was 8.15 in series [1], 6.96 in series [2] and 4.85 in series [3]. In addition, the selectivity ratio in [4] stood at 2000; in [7], 127. In addition, the Activity entry in [8] and in series [9] was “Toxic” throughout.

`CS(=O)(=O)O.Cc1cc(NC(=N)c2ccccn2)ccc1-c1ccc(-c2ccc(NC(=N)c3ccccn3)cc2OC(C)C)o1`: the negative logarithm of the IC50 (pIC50) is 7.68 in series [1], 7.31 in series [2] and 4.89 in series [3]. For the same molecule, the selectivity ratio in [4] is 619; in series [7] it was 265. The Activity entry in series [8] and in series [9] was “Toxic” throughout.

With `CC(C)Oc1cc(NC(=N)c2ccccn2)ccc1-c1ccc(-c2ccc(NC(=N)c3ccccn3)cc2F)o1.CS(=O)(=O)O`, the negative logarithm of the IC50 (pIC50) in series [1] is 6.82; in series [2], 6.72; in series [3], 4.57. In addition, the results for the selectivity ratio in [4] and in series [7] were 180 and 142, respectively. Further, the Activity entry in series [8] and in [9] was “Toxic” in each case.

With `CC(C)Oc1cc(NC(=N)c2ccccn2)ccc1-c1ccc(-c2ccc(NC(=N)c3ccccn3)cc2)o1.CS(=O)(=O)O`, the pIC50 in [1] was 8.28; in series [2] it was 7.03; in [3], 4.96. Further, the selectivity ratio stood at 2080 in [4] and 115 in series [7]. The Activity result in [10], in series [11], in series [12] and in series [13] was “Toxic” throughout.

For the molecule `C[C@@H]1[C@H](O)[C@@H](C)/C=C/C=C/C=C/C=C/C=C/C=C/C=C/[C@H](O[C@@H]2O[C@H](C)[C@@H](O)[C@H](N)[C@@H]2O)C[C@@H]2O[C@](O)(C[C@@H](O)C[C@@H](O)[C@H](O)CC[C@@H](O)C[C@@H](O)CC(=O)O[C@H]1C)C[C@H](O)[C@H]2C(=O)O` [AMPHOTERICIN B], in series [1], the pIC50 was 7.35.

Regarding `CCCCCCCCCCCCCCCCOP(=O)([O-])OCC[N+](C)(C)C` [MILTEFOSINE], the Activity in [14] is reported as 96%.

In series [3], `COc1cc([C@@H]2c3cc4c(cc3[C@H](O)[C@H]3COC(=O)[C@H]23)OCO4)cc(OC)c1OC` [PODOFILOX] showed a pIC50 of 7.74.
